Laboratory results as given in ChEMBL document CHEMBL1135654, “Antitumor agents. 1. Synthesis, biological evaluation, and molecular modeling of 5H-pyrido[3,2-a]phenoxazin-5-one, a compound with potent antiproliferative activity” (J Med Chem, 2002).
Starred links: 1 amine or outer side, 2 acyl side, 3 side chain; linkers in the order of their positions; H or OH if unused. Positions of bridges follow the written chain, without caps; N, C: chain ends. Non-standard residues stand in square brackets, D forms with d. Residues, ends and D or L forms follow the SMILES beside them. Chains are numbered I, II in the order given. Actinocin(1to9) = Cc1c2oc3c(C)ccc(C(=O)[*:2])c3nc-2c(C(=O)[*:1])c(N)c1=O; NMeV = CN[C@H](C(=O)O)C(C)C; Sar = CNCC(=O)O

What was measured:
HEp-2 [1] = assay: Compound concentration required to reduce the cell proliferation of larynx carcinoma cells by 50%, using MTT method; format: functional, cell-based; details: Homo sapiens
Method in brief: (§1)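 Solid-tumor cells in exponential growth seeded at 5 × 10^4 cells/mL in their own medium with 10% FCS, allowed to adhere 16 h, then serially diluted drug added (DMSO stock 200 µM diluted in medium). MTT viability read 4 days later, 37 °C, 5% CO2. IC50 by linear regression from % of untreated control growth. Three independent determinations.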

HeLa [2] = assay: Compound concentration required to reduce the cell proliferation of cervix carcinoma Hela cells by 50%, using MTT method; format: functional, cell-based; details: Homo sapiens; method in brief: as §1
CCRF-SB [3] = assay: Compound concentration required to reduce the cell proliferation of human acute B-lymphoblastic leukemia CCRF-SB cells by 50%, using MTT method; format: functional, cell-based
Method in brief: (§2)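 Leukemia/lymphoma cells in exponential growth resuspended at 1 × 10^5 cells/mL in RPMI 1640 (10% FCS, antibiotics) with serial dilutions of drug (DMSO stock 200 µM diluted in medium). Viability by MTT after 96 h at 37 °C, 5% CO2. Growth expressed as % of untreated controls; IC50 by linear regression. Controls underwent ≥3 rounds of multiplication. Mean of three independent determinations.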

MT4 [4] = assay: Compound concentration required to reduce the cell proliferation of human CD4+T cells by 50%, using MTT method; format: functional, cell-based; method in brief: as §2
CCRF-CEM [5] = assay: Compound concentration required to reduce the cell proliferation of human acute T-lymphoblastic leukemia CCRF-CEM cells by 50%, using MTT method; format: functional, cell-based; method in brief: as §2
HeLa [6] = assay: Antitumor activity against cervix carcinoma Hela cells; format: functional, cell-based; details: Homo sapiens; method in brief: as §1
HT-29 = assay: Antitumor activity against human colon adenocarcinoma HT-29 cells; format: functional, cell-based; method in brief: as §1
SK-MEL-28 = assay: Antitumor activity against human skin melanoma […] cells; format: functional, cell-based; method in brief: as §1
CCRF-CEM [7] = assay: Antitumor activity against human acute T-lymphoblastic leukemia CCRF-CEM cells; format: functional, cell-based; method in brief: as §2
G-361 = assay: Antitumor activity against human skin melanoma G-361 cells; format: functional, cell-based; method in brief: as §1
HepG2 = assay: Antitumor activity against human hepatocellular carcinoma HepG2 cells; format: functional, cell-based; method in brief: as §1
C8166 = assay: Antitumor activity against […] human acute T-lymphoblastic leukemia C8166 cells; format: functional, cell-based; method in brief: as §2
WIL2-NS [8] = assay: Antitumor activity against human splenic B-lympho blastoid Wil2-NS cells; format: functional, cell-based; method in brief: as §2
DU-145 = assay: Antitumor activity against human prostate carcinoma DU145 cells; format: functional, cell-based; method in brief: as §1
ACHN = assay: Antitumor activity against human renal adenocarcinoma ACHN cells; format: functional, cell-based; method in brief: as §1
MT4 [9] = assay: Antitumor activity against […] human acute T-lymphoblastic leukemia MT-4 cells; format: functional, cell-based; method in brief: as §2
5637 = assay: Antitumor activity against human bladder carcinoma 5637 cells; format: functional, cell-based; method in brief: as §1
CRL-7065 cell line = assay: Antitumor activity against human foreskin fibroblasts CRL7065 cells; format: functional, cell-based; method in brief: as §1
HEp-2 [10] = assay: Antitumor activity against larynx carcinoma Hep-2 cells; format: functional, cell-based; details: Homo sapiens; method in brief: as §1
MCF7 = assay: Antitumor activity against human breast adenocarcinoma MCF-7 cells; format: functional, cell-based; method in brief: as §1
CCRF-SB [11] = assay: Antitumor activity against human acute B-lymphoblastic leukemia CCRF-SB cells; format: functional, cell-based; method in brief: as §2
SK-MES-1 = assay: Antitumor activity against human lung squamous carcinoma SK-MES-1 cells; format: functional, cell-based; method in brief: as §1
Raji = assay: Antitumor activity against human Burkitt lym phoma Raji cells; format: functional, cell-based; method in brief: as §2
MOLT-4 = assay: Antitumor activity against human acute T-lymphoblastic leukemia MOLT-4 cells; format: functional, cell-based
MT4 [12] = assay: Antitumor activity against human CD4+T cells expressing the TAT gene of HTLV-1 MT-4 cells; format: functional, cell-based; method in brief: as §2
IMR-32 = assay: Antitumor activity against human neuroblastoma IMR32 cells; format: functional, cell-based; method in brief: as §1
[13] = Compound concentration required to reduce the cell proliferation of Wild type and Drug- resistant human nasopharyngeal carcinoma KB cells by 50%; format: functional, cell-based
Method in brief: (§3)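 Cells seeded at 5 × 10^4 cells/mL, adhered 16 h, exposed to serial drug dilutions; MTT after 4 days. IC50 by linear regression versus untreated controls; mean ± SD of three independent determinations.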

[14] = Effect on the proliferation Wild -type and Drug- resistant KB subclones passaged in the presence of vincristine 0.02 uM; format: functional, Homo sapiens; method in brief: as §3
[15] = (§4) Cytotoxicity for Peripheral blood Lymphocytes; format: functional; details: Homo sapiens
Method in brief: (§5)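 Human PBL from HIV-negative donors, isolated on Ficoll-Hypaque. Resting cells (1 × 10^6/mL) exposed up to 3 days to serial drug dilutions, washed, PHA-stimulated 24 h, diluted to 1 × 10^5/mL with PHA and IL-2, viability read after 6 days at 37 °C. Alternatively, PBL stimulated with PHA (2.5 µg/mL) 24 h, then grown with PHA, IL-2 (50 U/mL) and drug, and viable cells counted at day 6. Mean ± SD, three experiments.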

WIL2-NS [16] = assay: Anti tumor activity against human splenic B-lympho blastoid Wil2-NS cells; format: functional, cell-based; method in brief: as §2
[17] = Compound concentration required to reduce the cell proliferation of Wild type and drug-resistant KB subclones passaged in the presence of etoposide 7 uM by 50%; format: functional; details: Homo sapiens; method in brief: as §3
[18] = system: Panel leukemia (Carcinoma cell lines); assay: (§6) Cytotoxicity for lymphoblastoid cell lines; format: functional; details: Homo sapiens
[19] = Compound concentration required to reduce the cell proliferation of Wild type and Drug- resistant KB subclones passaged in the presence of doxorubicin 0.09 uM by 50%; format: functional; details: Homo sapiens; method in brief: as §3
[20] = as §4; format: functional; details: Homo sapiens; method in brief: as §5; remark: listed apart in the source
[21] = Effect on the proliferation Wild -type and Drug- resistant KB subclones passaged uM; format: functional, Homo sapiens; method in brief: as §3
Lymphoblastoid cell = assay: as §6; format: functional; details: Homo sapiens

SMILES | IC50 (HeLa [6]) [µM] | IC50 (HT-29) [µM] | IC50 (SK-MEL-28) [µM] | IC50 (CCRF-CEM [7]) [µM] | IC50 (G-361) [µM] | IC50 (HepG2) [µM] | IC50 (C8166) [µM] | IC50 (DU-145) [µM] | IC50 (ACHN) [µM] | IC50 5637 [µM] | IC50 (HEp-2 [10]) [µM] | IC50 (MCF7) [µM] | IC50 (CCRF-SB [11]) [µM] | IC50 (SK-MES-1) [µM] | IC50 (Raji) [µM] | IC50 (MOLT-4) [µM] | IC50 (MT4 [9]) [µM] | IC50 (CRL-7065 cell line) [µM] | IC50 (MT4 [12]) [µM] | IC50 [13] [µM] | also measured
Nc1cc2nc3ccccc3oc-2cc1=O | – | – | – | – | – | – | – | – | – | – | – | – | – | – | – | – | – | – | – | – | IC50 (HEp-2 [1]): 1.8 µM; IC50 (HeLa [2]): 2.7 µM; IC50 (CCRF-SB [3]): 1 µM; IC50 (MT4 [4]): 1.2 µM; IC50 (CCRF-CEM [5]): 2 µM
O=c1cc2sc3ccccc3nc-2c2cccnc12 | 0.6 | 10 | 0.81 | 0.07 | 0.22 | 0.11 | 0.41 | 0.61 | 1.92 | 0.15 | 0.1 | 0.65 | 0.08 | 0.8 | 0.03 | 0.14 | 0.08 | 0.81 | 0.08 | – | IC50 (WIL2-NS [8]): 0.15 µM; IC50 (IMR-32): 0.53 µM
O=c1cc2oc3ccccc3nc-2c2cccnc12 | 0.2 | 0.25 | 0.21 | 0.01 | 0.01 | 0.05 | 0.1 | 0.04 | 0.01 | 0.01 | 0.04 | 0.23 | 0.009 | 0.04 | 0.04 | 0.04 | 0.01 | 0.5 | 0.01 | 0.1 | IC50 [14]: 0.06 µM; CC50 [15]: 0.03 µM; IC50 (WIL2-NS [16]): 0.05 µM; IC50 [17]: 0.02 µM; CC50 [18]: 0.04 µM; IC50 [19]: 0.04 µM; IC50 (IMR-32): 0.01 µM; CC50 [20]: 5 µM

The remaining compounds from weak to strong by IC50 (HT-29), led by results:

IC50 (HeLa [6]) [µM] | IC50 (HT-29) [µM] | IC50 (SK-MEL-28) [µM] | IC50 (CCRF-CEM [7]) [µM] | IC50 (G-361) [µM] | IC50 (HepG2) [µM] | IC50 (C8166) [µM] | IC50 (DU-145) [µM] | IC50 (ACHN) [µM] | IC50 5637 [µM] | IC50 (HEp-2 [10]) [µM] | IC50 (MCF7) [µM] | IC50 (CCRF-SB [11]) [µM] | IC50 (SK-MES-1) [µM] | IC50 (Raji) [µM] | IC50 (MOLT-4) [µM] | SMILES | IC50 (MT4 [9]) [µM] | IC50 (CRL-7065 cell line) [µM] | IC50 (MT4 [12]) [µM] | IC50 [13] [µM] | also measured
– | 0.15 | 0.06 | 0.02 | 0.09 | 0.12 | 0.02 | 0.03 | 0.04 | – | 0.04 | – | 0.03 | 0.03 | 0.03 | – | COc1cccc2c1C(=O)c1c(O)c3c(c(O)c1C2=O)C[C@@](O)(C(=O)CO)C[C@@H]3O[C@H]1C[C@H](N)[C@H](O)[C@H](C)O1 [DOXORUBICIN] | 0.01 | 0.5 | 0.01 | 0.06 | CC50 [15]: 0.04 µM; IC50 [17]: 2.8 µM; IC50 [21]: 0.4 µM; CC50 (Lymphoblastoid cell): 0.02 µM; IC50 [19]: 1.8 µM; CC50 [20]: 0.09 µM
0.008 | 0.006 | 0.002 | 0.001 | 0.001 | 0.01 | 0.0008 | 0.008 | 0.005 | 0.003 | 0.004 | 0.006 | 0.002 | 0.004 | 0.002 | 0.001 | Cc1c2oc3c(C)ccc(C(=O)N[C@@H]4C(=O)N[C@H](C(C)C)C(=O)N5CCC[C@H]5C(=O)N(C)CC(=O)N(C)[C@@H](C(C)C)C(=O)O[C@@H]4C)c3nc-2c(C(=O)N[C@@H]2C(=O)N[C@H](C(C)C)C(=O)N3CCC[C@H]3C(=O)N(C)CC(=O)N(C)[C@@H](C(C)C)C(=O)O[C@@H]2C)c(N)c1=O [DACTINOMYCIN] (I: T[dV]P[Sar][NMeV] / II: T[dV]P[Sar][NMeV]; ester I:1-I:C, II:1-II:C; linker I:N-II:N via Actinocin(1to9)) | 0.001 | 0.007 | 0.001 | 0.005 | CC50 [15]: 0.005 µM; IC50 (WIL2-NS [16]): 0.003 µM; IC50 [17]: 0.2 µM; IC50 [21]: 0.05 µM; CC50 [18]: 0.003 µM; IC50 [19]: 0.2 µM; CC50 [20]: 0.002 µM
